# Assay results taken from ChEMBL document CHEMBL1135766, “Synthesis of conformationally constrained analogues of linezolid: structure-activity relationship (SAR) studies on selected novel tricyclic oxazolidinones” (2002).
# Tests used:
# Enterococcus faecalis [1] = test: In vitro antibacterial activity against Enterococcus faecalis ATCC 29212 (E. f. 034) vancomycin sensitive; type: functional
# Procedure, shortened: (§1)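 Broth microdilution MIC per NCCLS guidelines in Mueller Hinton medium. Doubling dilutions from 256 to 1 μg/mL, inoculum (1–5) × 10⁵ CFU/mL, incubated overnight in ambient air at 35 °C. MIC is the lowest concentration giving complete growth inhibition. Linezolid and vancomycin served as controls.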
# Enterococcus faecium = test: In vitro antibacterial activity against Enterococcus faecium ATCC 12202 (E.fm 154) vancomycin resistant; type: functional, enterococcus fecium; procedure, shortened: as §1
# Staphylococcus aureus [2] = test: In vitro antibacterial activity against methicillin resistant Staphylococcus aureus ATCC 33591 (S. a. 019); type: functional; procedure, shortened: as §1
# Enterococcus faecalis [3] = test: In vitro antibacterial activity against Enterococcus faecalis ATCC 29212 (E. f. 153) vancomycin sensitive; type: functional
# Procedure, shortened: (§2)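 Broth microdilution per NCCLS guidelines in Mueller Hinton medium. Doubling dilutions 256–1 μg/mL; inoculum (1–5) × 10⁵ CFU/mL; plates incubated overnight at 35 °C in ambient air. MIC read as the lowest concentration giving complete growth inhibition. Linezolid and vancomycin served as controls.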
# Staphylococcus aureus [4] = test: In vitro antibacterial activity against Staphylococcus aureus ATCC 29213 (S. a. 035); type: functional; procedure, shortened: as §2
# Enterococcus faecalis [5] = test: In vitro antibacterial activity against Enterococcus faecalis NCTC 12201 (E. f. 153) vancomycin resistant; type: functional; procedure, shortened: as §1
# Staphylococcus aureus [6] = test: In vitro antibacterial activity against Staphylococcus aureus ATCC 49951 (S. a. 213); type: functional; procedure, shortened: as §1
# Mus musculus [7] = test: In vivo antibacterial activity in a murine systemic infection model; type: functional
# Procedure, shortened: (§3)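 Female Swiss Albino mice (22–25 g, n = 6) were infected intraperitoneally with 0.5 mL S. aureus ATCC 29213. The inoculum was grown 2–3 h at 35 °C in BHI broth and adjusted to 100 × LD50 in 5% hog gastric mucin. Compound was suspended in 0.25% carboxymethyl cellulose and given orally 1 and 6 h post-infection; controls received saline. Cumulative mortality was scored over 48 h, and ED50 was derived by linear regression.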
# Mus musculus [8] = test: In vivo antibacterial activity in a murine systemic infection model (95%confidence limits); type: functional; procedure, shortened: as §3
Structure (SMILES),MIC (Enterococcus faecalis [1]) [µg/mL],MIC (Enterococcus faecium) [µg/mL],MIC (Staphylococcus aureus [2]) [µg/mL],MIC (Enterococcus faecalis [3]) [µg/mL],MIC (Staphylococcus aureus [4]) [µg/mL],MIC (Enterococcus faecalis [5]) [µg/mL],MIC (Staphylococcus aureus [6]) [µg/mL],ED50 (Mus musculus [7]) [mg/kg],ED50 (Mus musculus [8]) [mg/kg]
O=C(CCl)NC[C@H]1CN(c2cc(F)c3c(c2)OC[C@@H]2CCCN32)C(=O)O1,2,2,1,2,1,,,,
C/N=C(\S)NC[C@H]1CN(c2cc(F)c3c(c2)OC[C@@H]2CCCN32)C(=O)O1,2,4,2,,4,4,4,,
C=CC(=O)NC[C@H]1CN(c2cc(F)c3c(c2)OC[C@@H]2CCCN32)C(=O)O1,4,4,4,,4,4,4,30,
O=CNC[C@H]1CN(c2ccc3c(c2)OC[C@@H]2CCCN32)C(=O)O1,16,16,4,,8,16,,,
CC(=O)NC[C@H]1CN(c2ccc3c(c2)OC[C@@H]2CCCN32)C(=O)O1,16,16,4,,8,16,4,,
CC(C)C(=O)NC[C@H]1CN(c2cc(F)c3c(c2)OC[C@@H]2CCCN32)C(=O)O1,16,16,8,,8,16,8,,
CCC(=O)NC[C@H]1CN(c2cc(F)c3c(c2)OC[C@@H]2CCCN32)C(=O)O1,4,8,2,,4,8,4,16,
CCCCC(=O)NC[C@H]1CN(c2cc(F)c3c(c2)OC[C@@H]2CCCN32)C(=O)O1,16,32,8,,16,16,16,,
CCOC(=O)NC[C@H]1CN(c2cc(F)c3c(c2)OC[C@@H]2CCCN32)C(=O)O1,8,8,8,,8,8,8,,
CC/C(S)=N\C[C@H]1CN(c2cc(F)c3c(c2)OC[C@@H]2CCCN32)C(=O)O1,0.5,0.5,0.5,,1,0.5,0.5,30,
COC(=O)NC[C@H]1CN(c2cc(F)c3c(c2)OC[C@@H]2CCCN32)C(=O)O1,2,2,2,,2,2,2,3.3,
CCCCO/C(S)=N\C[C@H]1CN(c2cc(F)c3c(c2)OC[C@@H]2CCCN32)C(=O)O1,> 32,> 32,> 32,> 32,> 32,,> 32,,
O=C1O[C@@H](C/N=C(/S)N2CCOCC2)CN1c1cc(F)c2c(c1)OC[C@@H]1CCCN21,16,16,16,,16,16,16,,
CCO/C(S)=N\C[C@H]1CN(c2cc(F)c3c(c2)OC[C@@H]2CCCN32)C(=O)O1,2,2,1,2,2,,2,,
CCCCCC(=O)NC[C@H]1CN(c2cc(F)c3c(c2)OC[C@@H]2CCCN32)C(=O)O1,32,32,16,,32,32,32,,
CO/C(S)=N\C[C@H]1CN(c2cc(F)c3c(c2)OC[C@@H]2CCCN32)C(=O)O1,0.5,0.5,0.5,0.5,1,,1,,4.85
N=C(S)NC[C@H]1CN(c2cc(F)c3c(c2)OC[C@@H]2CCCN32)C(=O)O1,1,1,0.5,,0.5,1,0.5,,
CCCC(=O)NC[C@H]1CN(c2cc(F)c3c(c2)OC[C@@H]2CCCN32)C(=O)O1,4,4,4,,4,4,4,,
